# Tests used:
# [1] = target: Adenosine receptor A3 (Homo sapiens) (UniProt P0DMS8); assay: Displacement of [3H]ABMECA from human adenosine A3 receptor at 10 uM relative to control
# Method in brief: (§1)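 Outsourced CNS panel of 55 receptor binding assays run by Cerep. Compound tested at 10 μM, the default primary-binding concentration, with inhibition expressed relative to control. Inhibition above 50% taken as a significant effect.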
# Salmonella typhimurium [2] = assay: Mutagenic activity in Salmonella typhimurium TA98 assessed as number of reversion mutation at 30 ug/plate; type: toxicity, organism-based; settings: salmonella enterica subsp. enterica serovar typhimurium
# Method in brief: (§2)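 Ames reversion test in Salmonella typhimurium TA98 and TA100, with and without rat liver S9 metabolic activation. Compound was dissolved in DMSO and added at 3–5000 μg/plate. Each dose, vehicle and positive control was plated in triplicate, and revertant colonies were counted.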
# [3] = target: 5-hydroxytryptamine receptor 2A (Homo sapiens) (UniProt P28223); assay: Displacement of [3H]ketanserin from human 5-HT2A receptor at 10 uM relative to control
# Sequence of 5-hydroxytryptamine receptor 2A (Homo sapiens) (P28223 whole entry): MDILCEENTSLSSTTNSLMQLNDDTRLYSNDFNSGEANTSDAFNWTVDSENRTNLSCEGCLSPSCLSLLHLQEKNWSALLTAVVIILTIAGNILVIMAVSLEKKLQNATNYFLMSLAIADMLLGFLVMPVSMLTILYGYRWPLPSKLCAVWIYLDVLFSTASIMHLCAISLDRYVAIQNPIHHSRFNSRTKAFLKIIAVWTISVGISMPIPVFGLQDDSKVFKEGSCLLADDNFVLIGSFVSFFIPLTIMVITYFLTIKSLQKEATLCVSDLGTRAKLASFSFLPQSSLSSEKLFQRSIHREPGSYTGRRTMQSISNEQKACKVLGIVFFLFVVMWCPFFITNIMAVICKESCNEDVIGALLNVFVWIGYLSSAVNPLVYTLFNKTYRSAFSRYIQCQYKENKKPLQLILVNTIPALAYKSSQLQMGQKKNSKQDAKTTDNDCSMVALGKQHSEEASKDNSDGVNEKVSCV
# Method in brief: (§3)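 Outsourced CNS receptor panel (55 binding assays); compound tested at 10 μM in primary radioligand binding; specific binding inhibition expressed relative to control, with >50% inhibition taken as a significant effect.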
# [4] = target: Sodium-dependent dopamine transporter (Homo sapiens, UniProt Q01959); assay: Displacement of [3H]BTCP from human DAT at 10 uM relative to control; method in brief: as §1
# Sequence of Sodium-dependent dopamine transporter (Q01959 whole entry): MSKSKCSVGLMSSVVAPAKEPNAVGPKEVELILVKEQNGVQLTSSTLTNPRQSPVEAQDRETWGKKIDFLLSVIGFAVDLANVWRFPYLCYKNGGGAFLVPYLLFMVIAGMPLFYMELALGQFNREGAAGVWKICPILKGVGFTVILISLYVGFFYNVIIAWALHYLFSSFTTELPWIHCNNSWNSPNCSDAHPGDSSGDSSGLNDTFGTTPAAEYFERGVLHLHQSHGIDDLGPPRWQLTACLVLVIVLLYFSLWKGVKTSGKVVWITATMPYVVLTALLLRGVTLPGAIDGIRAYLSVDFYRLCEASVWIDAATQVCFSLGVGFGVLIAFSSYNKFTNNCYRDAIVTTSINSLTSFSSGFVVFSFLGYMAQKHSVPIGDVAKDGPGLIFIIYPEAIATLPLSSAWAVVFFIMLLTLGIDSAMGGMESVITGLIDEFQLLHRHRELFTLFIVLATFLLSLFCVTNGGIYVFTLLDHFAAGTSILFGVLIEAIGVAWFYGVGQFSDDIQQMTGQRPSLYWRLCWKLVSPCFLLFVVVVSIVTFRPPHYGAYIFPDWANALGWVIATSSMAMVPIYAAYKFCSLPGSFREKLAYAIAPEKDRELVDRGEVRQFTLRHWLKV
# [5] = target: C-C chemokine receptor type 1 (Homo sapiens) (UniProt P32246); assay: Displacement of [125I]MIP-1alpha from human CCR1 receptor at 10 uM relative to control; method in brief: as §1
# Sequence of C-C chemokine receptor type 1 (Homo sapiens) (P32246 whole entry): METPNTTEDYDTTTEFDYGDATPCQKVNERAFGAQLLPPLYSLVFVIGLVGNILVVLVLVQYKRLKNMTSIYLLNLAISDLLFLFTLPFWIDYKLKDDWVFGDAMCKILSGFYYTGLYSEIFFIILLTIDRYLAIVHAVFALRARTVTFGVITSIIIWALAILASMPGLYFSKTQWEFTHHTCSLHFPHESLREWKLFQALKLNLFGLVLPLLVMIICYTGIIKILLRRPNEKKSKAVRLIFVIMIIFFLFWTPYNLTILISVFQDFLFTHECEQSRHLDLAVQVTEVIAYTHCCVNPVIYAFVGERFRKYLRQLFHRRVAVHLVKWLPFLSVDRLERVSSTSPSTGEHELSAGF
# Rattus norvegicus = assay: Antidepressant activity in rat assessed as reduction in immobility time at 5 mg/kg, po by forced swimming test relative to control; type: functional
# Method in brief: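 Male rats dosed orally at 5, 10 or 20 mg/kg alongside vehicle and venlafaxine 30 mg/kg PO groups. 1 h post-dose, each rat placed in a glass cylinder (40 cm × 18 cm) holding 15 cm of 25 ± 1 °C water. Immobility time recorded over a 6 min trial; significant main effects followed by post hoc Fisher's test.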
# [6] = target: Melatonin receptor type 1A (Homo sapiens) (UniProt P48039); assay: Displacement of 2-[125I]iodomelatonin from human melatonin MT1 receptor at 10 uM relative to control; method in brief: as §1
# Sequence of Melatonin receptor type 1A (Homo sapiens) (P48039 whole entry): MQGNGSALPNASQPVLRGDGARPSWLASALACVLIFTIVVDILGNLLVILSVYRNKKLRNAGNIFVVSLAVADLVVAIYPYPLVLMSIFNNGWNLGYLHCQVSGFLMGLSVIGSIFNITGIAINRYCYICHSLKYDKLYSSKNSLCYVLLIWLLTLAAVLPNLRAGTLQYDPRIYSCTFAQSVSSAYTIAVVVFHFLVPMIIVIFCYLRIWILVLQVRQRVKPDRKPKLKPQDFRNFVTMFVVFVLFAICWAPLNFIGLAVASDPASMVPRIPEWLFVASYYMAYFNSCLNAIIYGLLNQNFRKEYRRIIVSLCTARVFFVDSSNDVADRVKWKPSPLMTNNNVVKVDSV
# [7] = target: D(1A) dopamine receptor (Homo sapiens) (UniProt P21728); assay: Displacement of [3H]SCH23390 from human dopamine D1 receptor at 10 uM relative to control; method in brief: as §1
# Sequence of D(1A) dopamine receptor (Homo sapiens) (P21728 whole entry): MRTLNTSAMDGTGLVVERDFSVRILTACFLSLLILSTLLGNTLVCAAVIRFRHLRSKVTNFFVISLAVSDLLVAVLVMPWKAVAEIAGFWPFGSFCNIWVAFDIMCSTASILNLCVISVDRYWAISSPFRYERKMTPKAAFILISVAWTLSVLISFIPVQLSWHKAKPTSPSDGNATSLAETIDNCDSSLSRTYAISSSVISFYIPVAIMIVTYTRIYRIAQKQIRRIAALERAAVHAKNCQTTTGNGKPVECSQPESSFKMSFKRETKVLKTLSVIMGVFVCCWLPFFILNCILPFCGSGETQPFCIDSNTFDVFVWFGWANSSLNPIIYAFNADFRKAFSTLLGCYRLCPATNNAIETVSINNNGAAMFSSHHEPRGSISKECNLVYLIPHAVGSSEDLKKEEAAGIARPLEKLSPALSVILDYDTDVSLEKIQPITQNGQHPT
# [8] = Cmax in Sprague-Dawley rat at 0.5 mg/kg, iv; type: ADME, organism-based; design: dose 0.5 mg/kg, route intravenous; settings: in vivo
# Method in brief: (§4)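 Male SD rats, fasted overnight until 6 h post-dose. PO group received single 2 mg/kg with heparinized blood sampled at 5, 15, 30 min, 1, 2, 4, 8, 24 h. IV group received single 0.5 mg/kg via femoral vein with sampling at 5, 15, 30 min, 1, 2, 4 h. Plasma stored at -40 °C, quantified by LC/MS/MS; 24 rats per group.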
# [9] = Drug uptake in Sprague-Dawley rat brain at 0.5 mg/kg ip after 0.50 hrs
# Salmonella typhimurium [10] = assay: Mutagenic activity in Salmonella typhimurium TA100 assessed as number of reversion mutation at 1000 ug/plate; type: toxicity, organism-based; settings: salmonella enterica subsp. enterica serovar typhimurium; method in brief: as §2
# Homo sapiens = species on record: Homo sapiens; assay: Inhibition of SKca channel (unknown origin) at 10 uM by [125I]apamin binding assay relative to control; method in brief: as §3
# Salmonella typhimurium [11] = assay: Mutagenic activity in Salmonella typhimurium TA100 assessed as number of reversion mutation at 30 ug/plate; type: toxicity, organism-based; settings: salmonella enterica subsp. enterica serovar typhimurium; method in brief: as §2
# [12] = Drug uptake in Sprague-Dawley rat plasma at 0.5 mg/kg iv after 2 hrs; type: ADME, organism-based; design: dose 0.5 mg/kg, route intravenous
# Method in brief: (§5)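 Male SD rats, fasted overnight until 6 h post-dose; single 0.5 mg/kg femoral-vein injection; blood drawn into heparin at 5, 15, 30 min, 1, 2 and 4 h; plasma stored at -40 °C; drug levels by LC/MS/MS; noncompartmental parameters.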
# [13] = target: Kappa-type opioid receptor (Homo sapiens) (UniProt P41145); assay: Displacement of [3H]U69593 from human kappa opioid receptor at 10 uM relative to control; method in brief: as §3
# Sequence of Kappa-type opioid receptor (Homo sapiens) (P41145 whole entry): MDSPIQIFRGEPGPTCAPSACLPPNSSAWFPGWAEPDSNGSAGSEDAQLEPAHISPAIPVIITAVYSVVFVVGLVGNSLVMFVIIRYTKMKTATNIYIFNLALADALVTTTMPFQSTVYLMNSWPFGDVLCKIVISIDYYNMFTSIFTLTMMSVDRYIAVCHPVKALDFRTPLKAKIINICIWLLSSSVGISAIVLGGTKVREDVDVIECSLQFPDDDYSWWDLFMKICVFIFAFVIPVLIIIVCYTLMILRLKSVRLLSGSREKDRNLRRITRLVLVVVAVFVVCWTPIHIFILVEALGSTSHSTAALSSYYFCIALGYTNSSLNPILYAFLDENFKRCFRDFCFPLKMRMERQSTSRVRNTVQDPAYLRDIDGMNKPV
# [14] = Apparent volume of distribution during terminal phase in Sprague-Dawley rat at 2 mg/kg, po; type: ADME, organism-based; design: dose 2 mg/kg, route oral; settings: in vivo, read-out: Vz/F; method in brief: as §4
# [15] = target: Beta-2 adrenergic receptor (Homo sapiens) (UniProt P07550); assay: Displacement of [3H]CGP-12177 from human beta2-adrenergic receptor at 10 uM relative to control; method in brief: as §1
# Sequence of Beta-2 adrenergic receptor (Homo sapiens) (P07550 whole entry, looked up): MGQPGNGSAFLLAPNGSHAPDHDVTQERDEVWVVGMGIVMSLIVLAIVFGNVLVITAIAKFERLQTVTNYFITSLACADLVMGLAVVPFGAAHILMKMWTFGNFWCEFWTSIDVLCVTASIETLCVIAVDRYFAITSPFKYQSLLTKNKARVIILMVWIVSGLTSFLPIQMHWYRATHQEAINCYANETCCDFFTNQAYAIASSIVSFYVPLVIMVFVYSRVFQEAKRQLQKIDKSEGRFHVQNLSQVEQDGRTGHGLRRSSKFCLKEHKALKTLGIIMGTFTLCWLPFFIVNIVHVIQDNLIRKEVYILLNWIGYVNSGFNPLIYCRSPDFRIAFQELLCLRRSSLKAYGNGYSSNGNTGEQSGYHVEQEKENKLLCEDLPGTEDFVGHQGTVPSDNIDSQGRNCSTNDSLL
# Salmonella typhimurium [16] = assay: Mutagenic activity in Salmonella typhimurium TA100 assessed as number of reversion mutation at 5000 ug/plate; type: toxicity, organism-based; settings: salmonella enterica subsp. enterica serovar typhimurium; method in brief: as §2
# [17] = target: Histamine H1 receptor (Homo sapiens) (UniProt P35367); assay: Displacement of [3H]Pyrilamine from human histamine H1 receptor at 10 uM relative to control; method in brief: as §1
# [18] = target: Adenosine receptor A1 (Homo sapiens) (UniProt P30542); assay: Displacement of [3H]-DPCPX from human adenosine A1 receptor at 10 uM relative to control; method in brief: as §1
# Sequence of Adenosine receptor A1 (Homo sapiens) (P30542 whole entry): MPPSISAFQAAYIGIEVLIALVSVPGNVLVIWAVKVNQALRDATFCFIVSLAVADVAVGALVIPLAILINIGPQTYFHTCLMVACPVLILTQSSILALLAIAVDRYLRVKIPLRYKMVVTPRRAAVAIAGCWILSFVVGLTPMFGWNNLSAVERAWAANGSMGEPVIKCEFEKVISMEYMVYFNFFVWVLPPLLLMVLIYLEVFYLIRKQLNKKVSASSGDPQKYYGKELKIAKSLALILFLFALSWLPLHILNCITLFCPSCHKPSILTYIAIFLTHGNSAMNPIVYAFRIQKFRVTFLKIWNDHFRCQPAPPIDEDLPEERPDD
# [19] = target: Sodium-dependent serotonin transporter (Homo sapiens, UniProt P31645); assay: Inhibition of [3H]-serotonin uptake in human SERT expressed in HEK293 cells by scintillation counting; type: cell-based
# Salmonella typhimurium [20] = assay: Mutagenic activity in Salmonella typhimurium TA100 assessed as number of reversion mutation at 100 ug/plate; type: toxicity, organism-based; settings: salmonella enterica subsp. enterica serovar typhimurium; method in brief: as §2
# [21] = Drug uptake in Sprague-Dawley rat brain at 0.5 mg/kg ip after 0.25 hrs
# [22] = target: Sodium-dependent noradrenaline transporter (Homo sapiens, UniProt P23975); assay: Inhibition of [3H]-NE uptake in human norepinephrine transporter expressed in HEK293 cells by scintillation counting; type: cell-based
# [23] = Acute toxicity in KM mouse assessed as survival at 450 mg/kg, po up to 14 days (reference value: 100%); type: organism-based; design: dose 450 mg/kg, route oral; settings: in vivo
# [24] = target: Prostaglandin E2 receptor EP4 subtype (Homo sapiens) (UniProt P35408); assay: Displacement of [3H]PGE2 from human EP4 receptor at 10 uM relative to control; method in brief: as §1
# Sequence of Prostaglandin E2 receptor EP4 subtype (Homo sapiens) (P35408 whole entry): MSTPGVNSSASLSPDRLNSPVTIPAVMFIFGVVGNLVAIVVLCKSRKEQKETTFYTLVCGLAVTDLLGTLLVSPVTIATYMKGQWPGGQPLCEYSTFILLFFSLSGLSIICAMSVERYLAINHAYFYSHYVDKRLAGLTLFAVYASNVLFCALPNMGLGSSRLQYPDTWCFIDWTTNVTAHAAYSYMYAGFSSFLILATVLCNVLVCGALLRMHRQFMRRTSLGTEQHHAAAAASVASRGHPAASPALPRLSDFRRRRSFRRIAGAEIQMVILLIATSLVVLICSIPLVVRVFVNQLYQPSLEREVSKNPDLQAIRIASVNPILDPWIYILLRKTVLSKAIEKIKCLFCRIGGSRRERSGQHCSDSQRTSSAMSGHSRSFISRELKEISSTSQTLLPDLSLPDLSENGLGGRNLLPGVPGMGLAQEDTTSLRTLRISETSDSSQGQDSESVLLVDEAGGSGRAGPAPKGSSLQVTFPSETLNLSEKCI
# [25] = target: Delta-type opioid receptor (Homo sapiens) (UniProt P41143); assay: Displacement of [3H] DADLE from human delta opioid receptor at 10 uM relative to control; method in brief: as §1
# Sequence of Delta-type opioid receptor (Homo sapiens) (P41143 whole entry): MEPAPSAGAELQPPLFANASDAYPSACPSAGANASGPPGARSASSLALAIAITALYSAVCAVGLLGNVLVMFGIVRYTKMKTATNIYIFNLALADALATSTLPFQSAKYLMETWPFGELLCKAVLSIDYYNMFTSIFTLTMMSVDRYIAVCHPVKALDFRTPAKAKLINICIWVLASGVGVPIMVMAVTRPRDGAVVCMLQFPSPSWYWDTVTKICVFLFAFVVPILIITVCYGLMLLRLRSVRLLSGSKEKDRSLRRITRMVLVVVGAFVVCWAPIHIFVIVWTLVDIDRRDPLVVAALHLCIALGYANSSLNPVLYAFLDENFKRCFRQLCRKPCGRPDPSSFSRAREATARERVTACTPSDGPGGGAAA
# [26] = target: 5-hydroxytryptamine receptor 5A (Homo sapiens) (UniProt P47898); assay: Displacement of [3H]LSD from human 5-HT5A receptor at 10 uM relative to control; method in brief: as §1
# Sequence of 5-hydroxytryptamine receptor 5A (Homo sapiens) (P47898 whole entry): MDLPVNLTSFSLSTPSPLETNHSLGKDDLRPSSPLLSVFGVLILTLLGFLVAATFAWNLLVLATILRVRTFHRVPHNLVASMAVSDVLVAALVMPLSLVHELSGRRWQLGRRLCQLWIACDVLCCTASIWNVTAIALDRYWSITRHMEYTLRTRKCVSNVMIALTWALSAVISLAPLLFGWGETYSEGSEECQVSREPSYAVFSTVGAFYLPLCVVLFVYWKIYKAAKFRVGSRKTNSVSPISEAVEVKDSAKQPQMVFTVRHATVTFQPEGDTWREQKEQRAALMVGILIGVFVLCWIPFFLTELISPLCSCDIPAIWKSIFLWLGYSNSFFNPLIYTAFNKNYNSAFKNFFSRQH
# [27] = Drug uptake in Sprague-Dawley rat plasma at 0.5 mg/kg iv after 4 hrs; type: ADME, organism-based; design: dose 0.5 mg/kg, route intravenous; method in brief: as §5
# [28] = Acute toxicity in KM mouse assessed as survival at 300 mg/kg, po up to 14 days (reference value: 100%); type: organism-based; design: dose 300 mg/kg, route oral; settings: in vivo
# [29] = target: Vasopressin V1a receptor (Homo sapiens) (UniProt P37288); assay: Displacement of [3H]AVP from human V1a receptor at 10 uM relative to control; method in brief: as §1
# [30] = target: 5-hydroxytryptamine receptor 2B (Homo sapiens) (UniProt P41595); assay: Displacement of [125I] (+/-)DOI from human 5-HT2B receptor at 10 uM relative to control; method in brief: as §1
# [31] = Acute toxicity in KM mouse assessed as survival at 150 mg/kg, po up to 14 days (reference value: 100%); type: organism-based; design: dose 150 mg/kg, route oral; settings: in vivo
# Sequence of Adenosine receptor A3 (Homo sapiens) (P0DMS8 whole entry): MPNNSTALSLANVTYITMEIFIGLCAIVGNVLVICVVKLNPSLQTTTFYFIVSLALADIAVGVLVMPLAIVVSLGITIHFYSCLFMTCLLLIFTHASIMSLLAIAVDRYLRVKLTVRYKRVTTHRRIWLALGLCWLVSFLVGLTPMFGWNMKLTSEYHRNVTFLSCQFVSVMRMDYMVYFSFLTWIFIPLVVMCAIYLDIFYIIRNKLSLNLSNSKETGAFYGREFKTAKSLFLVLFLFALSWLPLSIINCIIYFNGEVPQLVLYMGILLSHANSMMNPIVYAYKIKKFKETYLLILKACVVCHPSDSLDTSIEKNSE
compound,measurement,setting,value
CN(C)CCC(c1ccc(Cl)c(Cl)c1)N1CCOCC1 (stereo not drawn),inhibition,[1],2.6%
same,Activity,Salmonella typhimurium [2],36
same,inhibition,[3],32.1%
same,inhibition,[4],93.6%
same,inhibition,[5],22.1%
same,inhibition in vivo at 5 mg/kg,Rattus norvegicus,31%
same,inhibition,[6],-7.1%
same,inhibition,[7],2.2%
same,Cmax,[8],48.5 ng/mL
same,concentration at 0.5 h,[9],549 ng/mL
same,Activity,Salmonella typhimurium [10],87
same,inhibition,Homo sapiens,-3.8%
same,Activity,Salmonella typhimurium [11],75
same,concentration at 2 h,[12],10.9 ng/mL
same,inhibition,[13],11.2%
same,Vd/F,[14],164 L/kg
same,inhibition,[15],4.9%
same,Activity,Salmonella typhimurium [16],77
same,inhibition,[17],22.7%
same,inhibition,[18],8.7%
same,IC50,[19],378 nM
same,Activity,Salmonella typhimurium [20],74
same,concentration at 0.25 h,[21],925 ng/mL
same,IC50,[22],478 nM
same,survival at 336 h,[23],100%
same,inhibition,[24],-1.2%
same,inhibition,[25],-1.1%
same,inhibition,[26],1.4%
same,concentration at 4 h,[27],3.7 ng/mL
same,survival at 336 h,[28],100%
same,inhibition,[29],3.3%
same,inhibition,[30],19.2%
same,survival at 336 h,[31],100%

# Reference: ChEMBL document CHEMBL3352559, “Synthesis and pharmacological investigation of aralkyl diamine derivatives as potential triple reuptake inhibitors” (Eur J Med Chem, 2014)
